Reference: PMC6146385 (Acta Pharmaceutica Sinica. B, 2018)

Tests used:
[1] = target: T1, AB sulfation in HLC (SULT2A1) (Homo sapiens, UniProt Q06520); assay: Chemical inhibition of AB sulfation in HLC; format: biochemical; details: for inhibition of AB sulfation / residual activity of AB sulfation: HLC, Fig. 2A
T1 sequence (Q06520 1-285): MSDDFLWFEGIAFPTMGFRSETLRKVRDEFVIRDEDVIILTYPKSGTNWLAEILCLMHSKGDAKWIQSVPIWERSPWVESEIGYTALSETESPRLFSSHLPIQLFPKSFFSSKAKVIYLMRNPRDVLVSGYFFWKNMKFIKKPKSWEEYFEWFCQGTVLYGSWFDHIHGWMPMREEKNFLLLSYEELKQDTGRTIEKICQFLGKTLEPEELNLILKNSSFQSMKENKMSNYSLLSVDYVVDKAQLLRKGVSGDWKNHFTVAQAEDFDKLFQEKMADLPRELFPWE

SULT2A1 [2] = target: T2, SULT2A1 (Homo sapiens, UniProt Q06520); assay: Sulfation of AB, DHEA and bufadienolides by recombinant human SULT2A1; format: in vitro ADME
T2 sequence (Q06520 1-285): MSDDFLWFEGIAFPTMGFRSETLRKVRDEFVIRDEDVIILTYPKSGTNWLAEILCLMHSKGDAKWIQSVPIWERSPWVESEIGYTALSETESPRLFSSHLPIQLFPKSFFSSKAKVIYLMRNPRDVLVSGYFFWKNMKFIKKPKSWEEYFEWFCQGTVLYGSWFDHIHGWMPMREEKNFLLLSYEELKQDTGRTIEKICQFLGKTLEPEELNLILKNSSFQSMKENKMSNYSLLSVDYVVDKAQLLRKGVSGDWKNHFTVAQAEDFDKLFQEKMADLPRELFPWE

SULT1E1 = target: T3, SULT1E1 (Homo sapiens, UniProt P49888); assay: DHEA sulfation kinetics by recombinant SULT1E1; format: in vitro ADME
T3 sequence (P49888 1-294): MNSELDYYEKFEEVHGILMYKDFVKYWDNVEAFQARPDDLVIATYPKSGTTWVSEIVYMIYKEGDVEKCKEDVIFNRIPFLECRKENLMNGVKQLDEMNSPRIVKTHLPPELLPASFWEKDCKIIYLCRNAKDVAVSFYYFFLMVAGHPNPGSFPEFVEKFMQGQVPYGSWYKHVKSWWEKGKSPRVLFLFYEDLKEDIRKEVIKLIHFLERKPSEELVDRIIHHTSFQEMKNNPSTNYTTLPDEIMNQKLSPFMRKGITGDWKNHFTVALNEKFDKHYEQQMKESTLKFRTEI

[3] = Sulfation kinetics and rate in pooled human liver cytosols; format: in vitro ADME; details: human, pooled human liver cytosols (HLC), pH 7.4
Procedure, shortened: (§1)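 Substrate-concentration series with pooled mixed-gender human liver cytosol or recombinant human SULTs. Buffer is 50 mmol/L potassium phosphate, pH 7.4, with DTT 8 mmol/L, MgCl2 5 mmol/L and PAPS 4 mmol/L, at 37 °C and within linear formation conditions. Sulfate is quantified by LC–MS/MS. Eadie–Hofstee plots choose the Michaelis–Menten or substrate-inhibition fit. Km, Vmax (and Ksi) come from nonlinear regression. Duplicates in three independent experiments.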

SULT2A1 (sulfation) = assay: as above; format: in vitro ADME; details: human, pooled human liver cytosols (HLC), pH 7.4, Km, sulfation by HLC
Procedure, shortened: as §1

[4] = test system: pooled human liver cytosols (HLC); assay: as above; format: in vitro ADME
Procedure, shortened: as §1

SULT2A1 [5] = target: T2, SULT2A1; assay: Inhibition of AB sulfation in rhSULT2A1; format: biochemical
[6] = target: T4, AB sulfation in cytosol of human kidney, small intestine and brain (Homo sapiens, UniProt Q06520); assay: Inhibition of AB sulfation in cytosol of human kidney, small intestine and brain; format: biochemical; details: Fig. S5
T4 sequence (Q06520 1-285): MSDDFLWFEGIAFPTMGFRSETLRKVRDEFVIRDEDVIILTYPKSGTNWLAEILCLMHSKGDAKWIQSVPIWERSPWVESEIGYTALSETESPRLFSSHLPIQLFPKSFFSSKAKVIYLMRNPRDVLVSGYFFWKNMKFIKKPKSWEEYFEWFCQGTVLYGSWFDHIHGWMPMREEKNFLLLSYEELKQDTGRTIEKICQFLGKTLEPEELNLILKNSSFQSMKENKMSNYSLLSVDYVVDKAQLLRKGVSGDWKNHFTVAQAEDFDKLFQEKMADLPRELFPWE

[7] = substrate: C[C@]12CC[C@H](O)CC1=CC[C@@H]1[C@@H]2CC[C@]2(C)C(=O)CC[C@@H]12; assay: DHEA sulfation kinetics by recombinant SULT1E1; format: in vitro ADME, human; details: other: sulfation by SULT1E1; pH 7.4; 37.0 °C
[8] = substrate: C[C@]12CC[C@H](O)CC1=CC[C@@H]1[C@@H]2CC[C@]2(C)C(=O)CC[C@@H]12; assay: Sulfation of AB, DHEA and bufadienolides by recombinant human SULT2A1; format: in vitro ADME; details: other: sulfation by SULT2A1; pH 7.4; 37.0 °C

## O=[N+]([O-])c1cc(Cl)c(O)c(Cl)c1 [DCNP, 2,6-dichloro-p-nitrophenol]
[1]
  inhibition of AB sulfation: less than 20%

## C[C@]12CC[C@H](O)CC1=CC[C@@H]1[C@@H]2CC[C@]2(C)C(=O)CC[C@@H]12 [DHEA, dehydroepiandrosterone]
SULT2A1 [2]; human, recombinant human SULT2A1 (rhSULT2A1), pH 7.4
  microsomal CLint: 2940 µL/min/mg
SULT2A1 [2]; rhSULT2A1, Eadie–Hofstee plot
  kinetic model of sulfation: substrate inhibition kinetic model
SULT2A1 [2]; sulfation by SULT2A1
  Ksi: 2.2 ± 0.9 µmol/L
SULT1E1; SULT1E1 vs SULT2A1
  CLint of SULT1E1-mediated sulfation, fold higher than for SULT2A1: 1.5 fold
  Km of SULT1E1-mediated sulfation, fold lower than for SULT2A1: 7.2 fold
SULT1E1; human, recombinant human SULT1E1 (rhSULT1E1), pH 7.4
  microsomal CLint: 4260 µL/min/mg
SULT1E1; rhSULT1E1
  kinetic model of sulfation: substrate inhibition kinetic model
SULT1E1; sulfation by SULT1E1
  Ksi: 2.9 ± 1.2 µmol/L
[3]
  microsomal CLint: 48.2 µL/min/mg
SULT2A1 (sulfation)
  Km: 1.08 ± 0.17 µM
[4]; HLC, Eadie–Hofstee plot
  kinetic model of sulfation: substrate inhibition kinetic model
[4]; sulfation by HLC
  Ksi: 17.2 ± 2.9 µmol/L
  Vm: 0.052 ± 0.004 nmol/min/mg
[1]
  IC50: 1.88 µM
  residual activity of AB sulfation: less than 10%
SULT2A1 [5]
  IC50: 1.64 µM
[6]
  inhibitory effect toward AB sulfation in different organs: strong inhibitory effect

## CC1(C)[C@@H](O)CC[C@]2(C)[C@H]3C(=O)C=C4[C@@H]5C[C@@](C)(C(=O)O)CC[C@]5(C)CC[C@@]4(C)[C@]3(C)CC[C@@H]12 [GA, glycyrrhetinic acid]
[1]
  residual activity of AB sulfation: less than 10%
[6]
  inhibitory effect toward AB sulfation in different organs: strong inhibitory effect

## Cc1cccc(Nc2ccccc2C(=O)O)c1C [MFC, mefenamic acid]
[1]
  inhibition of AB sulfation: less than 20%

## C[C@]12CC[C@H](O)C[C@H]1CC[C@@H]1[C@@H]2CC[C@]2(C)[C@@H](c3ccc(=O)oc3)C[C@H]3O[C@]132 [RB, resibufogenin]
SULT2A1 [2]; 1, 10 and 100 µmol/L, 0.1 mg/mL protein, 60 min, Fig. S1B
  sulfation rates by SULT2A1 compared with other bufadienolides: higher than those of other bufadienolides
SULT2A1 [2]; up to 100 µmol/L, SULT2A1
  trend of sulfation rate with increasing substrate concentration: decreasing trend

## C[C@]12CC[C@@H]3c4ccc(O)cc4CC[C@H]3[C@@H]1CCC2=O [estrone]
[1]
  inhibition of AB sulfation: less than 20%

## CC(C)Cc1ccc(C(C)C(=O)O)cc1 (centres unmarked) [ibuprofen]
[1]
  inhibition of AB sulfation: less than 20%

## CS(=O)(=O)Nc1ccc([N+](=O)[O-])cc1Oc1ccccc1 [nimesulide]
[1]
  inhibition of AB sulfation: less than 20%

B1: rhSULT1E1 (Homo sapiens) (protein)
chain: MNSELDYYEKFEEVHGILMYKDFVKYWDNVEAFQARPDDLVIATYPKSGTTWVSEIVYMIYKEGDVEKCKEDVIFNRIPFLECRKENLMNGVKQLDEMNSPRIVKTHLPPELLPASFWEKDCKIIYLCRNAKDVAVSFYYFFLMVAGHPNPGSFPEFVEKFMQGQVPYGSWYKHVKSWWEKGKSPRVLFLFYEDLKEDIRKEVIKLIHFLERKPSEELVDRIIHHTSFQEMKNNPSTNYTTLPDEIMNQKLSPFMRKGITGDWKNHFTVALNEKFDKHYEQQMKESTLKFRTEI
[7]
  Km: 0.34 ± 0.13 µM
  Vmax: 0.00145 µmol/min/mg
  Vmax/Km: 4260 µL/min/mg

B2: rhSULT2A1 (Homo sapiens) (protein)
chain: MSDDFLWFEGIAFPTMGFRSETLRKVRDEFVIRDEDVIILTYPKSGTNWLAEILCLMHSKGDAKWIQSVPIWERSPWVESEIGYTALSETESPRLFSSHLPIQLFPKSFFSSKAKVIYLMRNPRDVLVSGYFFWKNMKFIKKPKSWEEYFEWFCQGTVLYGSWFDHIHGWMPMREEKNFLLLSYEELKQDTGRTIEKICQFLGKTLEPEELNLILKNSSFQSMKENKMSNYSLLSVDYVVDKAQLLRKGVSGDWKNHFTVAQAEDFDKLFQEKMADLPRELFPWE
[8]
  Km: 2.48 ± 1.15 µM
  Vmax: 0.0073 µmol/min/mg
  Vmax/Km: 2940 µL/min/mg
